Laboratory results taken from ChEMBL document CHEMBL1629506, “Design, synthesis and structure-activity relationship study of novel pyrazole-based heterocycles as potential antitumor agents” (Eur J Med Chem, 2010).

System: Rattus norvegicus
Assay: Antiestrogenic activity in Sprague-Dawley rat assessed as reduction in estradiol induced uterine weight upto 0.06 ug, po after 8 days
Assay type: functional
Set-up: scale not given: the % may be the effect or the level left
Conditions: not given
Procedure, shortened: (§1)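 Immature ovariectomized female Sprague-Dawley rats (~55 g), groups of 12. Estradiol 0.03–0.05 given s.c. daily for 7 days, with test compound or letrozole reference at various doses up to 0.06 per animal, given orally in 0.5% carboxymethylcellulose. Controls received estradiol alone. Uterine weights were taken on day 8 and group means expressed as % reduction versus estradiol-only controls. Potency was taken relative to letrozole.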

SMILES | Activity [%]
CCOC(=O)c1nn(-c2ccccc2)cc1C(=O)c1nn(-c2ccccc2)c(-c2ccccc2)c1C#N | 23.98
CCOC(=O)c1nn(-c2ccc(Cl)cc2)cc1C(=O)c1nn(-c2ccccc2)c(-c2ccccc2)c1C#N | 34.86
CCOC(=O)c1nn(-c2ccc(C)cc2)cc1C(=O)c1nn(-c2ccccc2)c(-c2ccccc2)c1C#N | 42.83
N#Cc1c(-c2nnc(O)c3nn(-c4ccccc4)cc23)nn(-c2ccccc2)c1-c1ccccc1 | 32.86

System: Rattus norvegicus
Assay: Antiestrogenic activity in Sprague-Dawley rat assessed as reduction in estradiol induced uterine weight 0.06 ug, po after 8 days relative to letrozole
Assay type: functional
Conditions: not given
Procedure, shortened: as §1

SMILES | potency ratio vs letrozole
CCOC(=O)c1nn(-c2ccccc2)cc1C(=O)c1nn(-c2ccccc2)c(-c2ccccc2)c1C#N | 1.1
CCOC(=O)c1nn(-c2ccc(Cl)cc2)cc1C(=O)c1nn(-c2ccccc2)c(-c2ccccc2)c1C#N | 1.61
CCOC(=O)c1nn(-c2ccc(C)cc2)cc1C(=O)c1nn(-c2ccccc2)c(-c2ccccc2)c1C#N | 1.96
N#Cc1c(-c2nnc(O)c3nn(-c4ccccc4)cc23)nn(-c2ccccc2)c1-c1ccccc1 | 1.51

System: not listed separately
Assay: Acute toxicity in mouse after 24 hrs
Assay type: organism-based
Conditions: in vivo
Procedure, shortened: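 Adult mice of both sexes, acclimatized 1 week (12 h light/dark, 21–23 °C), fasted 12 h before dosing. 30 mice in 6 groups of 5 each got a single oral gavage dose, at different dose levels, of a fine-powder aqueous suspension. LD50 was determined, with values as group means of five mice.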

SMILES | LD50 at 24 h [mg/kg]
CCOC(=O)c1nn(-c2ccccc2)cc1C(=O)c1nn(-c2ccccc2)c(-c2ccccc2)c1C#N | 122
CCOC(=O)c1nn(-c2ccc(Cl)cc2)cc1C(=O)c1nn(-c2ccccc2)c(-c2ccccc2)c1C#N | 143
CCOC(=O)c1nn(-c2ccc(C)cc2)cc1C(=O)c1nn(-c2ccccc2)c(-c2ccccc2)c1C#N | 274
N#Cc1c(-c2nnc(O)c3nn(-c4ccccc4)cc23)nn(-c2ccccc2)c1-c1ccccc1 | 114

System: MDA-MB-231
Assay: Growth inhibition of human MDA-MB-231cells after 48 hrs by sulforhodamine B assay
Assay type: functional
Conditions: MDA-MB-231, 48 h
Procedure, shortened: (§2)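 Cells were plated at 5000–40,000 cells/well, depending on doubling time, and preincubated 24 h at 37 °C in 5% CO2. Time-zero plates were TCA-fixed at drug addition. Compounds were dissolved in DMSO and tested at five concentrations (10-fold or ½-log dilutions) for 48 h. Cells were fixed with cold TCA, stained with 0.4% sulforhodamine B and read at 515 nm. GI50 was taken as the concentration giving 50% growth.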

SMILES | GI50 [µM]
CCOC(=O)c1nn(-c2ccc(Cl)cc2)cc1C(=O)c1nn(-c2ccccc2)c(-c2ccccc2)c1C#N | > 100
CCOC(=O)c1nn(-c2ccc(C)cc2)cc1C(=O)c1nn(-c2ccccc2)c(-c2ccccc2)c1C#N | > 100
N#Cc1c(-c2nnc(O)c3nn(-c4ccccc4)cc23)nn(-c2ccccc2)c1-c1ccccc1 | 6.21

System: MCF7
Assay: Growth inhibition of human MCF7 cells after 48 hrs by sulforhodamine B assay
Assay type: functional
Conditions: MCF7, 48 h
Procedure, shortened: as §2

SMILES | GI50 [µM]
CCOC(=O)c1nn(-c2ccccc2)cc1C(=O)c1nn(-c2ccccc2)c(-c2ccccc2)c1C#N | 5.49
CCOC(=O)c1nn(-c2ccc(Cl)cc2)cc1C(=O)c1nn(-c2ccccc2)c(-c2ccccc2)c1C#N | > 100
CCOC(=O)c1nn(-c2ccc(C)cc2)cc1C(=O)c1nn(-c2ccccc2)c(-c2ccccc2)c1C#N | > 100
N#Cc1c(-c2nnc(O)c3nn(-c4ccccc4)cc23)nn(-c2ccccc2)c1-c1ccccc1 | > 100

System: T47D
Assay: Growth inhibition of human T47D cells after 48 hrs by sulforhodamine B assay
Assay type: functional
Conditions: not given
Procedure, shortened: as §2

SMILES | GI50 [µM]
CCOC(=O)c1nn(-c2ccccc2)cc1C(=O)c1nn(-c2ccccc2)c(-c2ccccc2)c1C#N | > 100
CCOC(=O)c1nn(-c2ccc(Cl)cc2)cc1C(=O)c1nn(-c2ccccc2)c(-c2ccccc2)c1C#N | > 100
CCOC(=O)c1nn(-c2ccc(C)cc2)cc1C(=O)c1nn(-c2ccccc2)c(-c2ccccc2)c1C#N | > 100
N#Cc1c(-c2nnc(O)c3nn(-c4ccccc4)cc23)nn(-c2ccccc2)c1-c1ccccc1 | 2.95

System: NCI/ADR-RES
Assay: Growth inhibition of human NCI/ADR-RES cells after 48 hrs by sulforhodamine B assay
Assay type: functional
Conditions: not given
Procedure, shortened: as §2

SMILES | GI50 [µM]
CCOC(=O)c1nn(-c2ccccc2)cc1C(=O)c1nn(-c2ccccc2)c(-c2ccccc2)c1C#N | > 100
CCOC(=O)c1nn(-c2ccc(Cl)cc2)cc1C(=O)c1nn(-c2ccccc2)c(-c2ccccc2)c1C#N | > 100
CCOC(=O)c1nn(-c2ccc(C)cc2)cc1C(=O)c1nn(-c2ccccc2)c(-c2ccccc2)c1C#N | > 100
N#Cc1c(-c2nnc(O)c3nn(-c4ccccc4)cc23)nn(-c2ccccc2)c1-c1ccccc1 | 2.76

System: not listed separately
Assay: Growth inhibition of human Hs 578T cells after 48 hrs by sulforhodamine B assay
Assay type: functional
Conditions: not given
Procedure, shortened: as §2

SMILES | GI50 [µM]
CCOC(=O)c1nn(-c2ccc(Cl)cc2)cc1C(=O)c1nn(-c2ccccc2)c(-c2ccccc2)c1C#N | 65
CCOC(=O)c1nn(-c2ccc(C)cc2)cc1C(=O)c1nn(-c2ccccc2)c(-c2ccccc2)c1C#N | > 100
N#Cc1c(-c2nnc(O)c3nn(-c4ccccc4)cc23)nn(-c2ccccc2)c1-c1ccccc1 | 46.8

System: MDA-MB-435
Assay: Growth inhibition of human MDA-MB-435 cells after 48 hrs by sulforhodamine B assay
Assay type: functional
Conditions: MDA-MB-435, 48 h
Procedure, shortened: as §2

SMILES | GI50 [µM]
CCOC(=O)c1nn(-c2ccccc2)cc1C(=O)c1nn(-c2ccccc2)c(-c2ccccc2)c1C#N | > 100
CCOC(=O)c1nn(-c2ccc(Cl)cc2)cc1C(=O)c1nn(-c2ccccc2)c(-c2ccccc2)c1C#N | 71.8
CCOC(=O)c1nn(-c2ccc(C)cc2)cc1C(=O)c1nn(-c2ccccc2)c(-c2ccccc2)c1C#N | > 100
N#Cc1c(-c2nnc(O)c3nn(-c4ccccc4)cc23)nn(-c2ccccc2)c1-c1ccccc1 | 21.8

System: MDA-N
Assay: Growth inhibition of human MDA-N cells after 48 hrs by sulforhodamine B assay
Assay type: functional
Conditions: not given
Procedure, shortened: as §2

SMILES | GI50 [µM]
CCOC(=O)c1nn(-c2ccccc2)cc1C(=O)c1nn(-c2ccccc2)c(-c2ccccc2)c1C#N | 38.4
CCOC(=O)c1nn(-c2ccc(Cl)cc2)cc1C(=O)c1nn(-c2ccccc2)c(-c2ccccc2)c1C#N | 62.3
CCOC(=O)c1nn(-c2ccc(C)cc2)cc1C(=O)c1nn(-c2ccccc2)c(-c2ccccc2)c1C#N | > 100
N#Cc1c(-c2nnc(O)c3nn(-c4ccccc4)cc23)nn(-c2ccccc2)c1-c1ccccc1 | 13.8

System: BT-549
Assay: Growth inhibition of human BT549 cells after 48 hrs by sulforhodamine B assay
Assay type: functional
Conditions: BT-549, 48 h
Procedure, shortened: as §2

SMILES | GI50 [µM]
CCOC(=O)c1nn(-c2ccccc2)cc1C(=O)c1nn(-c2ccccc2)c(-c2ccccc2)c1C#N | 31.8
CCOC(=O)c1nn(-c2ccc(Cl)cc2)cc1C(=O)c1nn(-c2ccccc2)c(-c2ccccc2)c1C#N | 39.8
CCOC(=O)c1nn(-c2ccc(C)cc2)cc1C(=O)c1nn(-c2ccccc2)c(-c2ccccc2)c1C#N | > 100
N#Cc1c(-c2nnc(O)c3nn(-c4ccccc4)cc23)nn(-c2ccccc2)c1-c1ccccc1 | 44.8

System: IGROV-1
Assay: Growth inhibition of human IGROV1 cells after 48 hrs by sulforhodamine B assay
Assay type: functional
Conditions: IGROV-1, 48 h
Procedure, shortened: as §2

SMILES | GI50 [µM]
CCOC(=O)c1nn(-c2ccccc2)cc1C(=O)c1nn(-c2ccccc2)c(-c2ccccc2)c1C#N | > 100
CCOC(=O)c1nn(-c2ccc(Cl)cc2)cc1C(=O)c1nn(-c2ccccc2)c(-c2ccccc2)c1C#N | 93.2
CCOC(=O)c1nn(-c2ccc(C)cc2)cc1C(=O)c1nn(-c2ccccc2)c(-c2ccccc2)c1C#N | 94.8
N#Cc1c(-c2nnc(O)c3nn(-c4ccccc4)cc23)nn(-c2ccccc2)c1-c1ccccc1 | 92.2

System: OVCAR-3
Assay: Growth inhibition of human OVCAR3 cells after 48 hrs by sulforhodamine B assay
Assay type: functional
Conditions: OVCAR-3, 48 h
Procedure, shortened: as §2

SMILES | GI50 [µM]
CCOC(=O)c1nn(-c2ccc(Cl)cc2)cc1C(=O)c1nn(-c2ccccc2)c(-c2ccccc2)c1C#N | > 100
CCOC(=O)c1nn(-c2ccc(C)cc2)cc1C(=O)c1nn(-c2ccccc2)c(-c2ccccc2)c1C#N | 91.8
N#Cc1c(-c2nnc(O)c3nn(-c4ccccc4)cc23)nn(-c2ccccc2)c1-c1ccccc1 | > 100

System: OVCAR-5
Assay: Growth inhibition of human OVCAR5 cells after 48 hrs by sulforhodamine B assay
Assay type: functional
Conditions: OVCAR-5, 48 h
Procedure, shortened: as §2

SMILES | GI50 [µM]
CCOC(=O)c1nn(-c2ccc(Cl)cc2)cc1C(=O)c1nn(-c2ccccc2)c(-c2ccccc2)c1C#N | 61.2
CCOC(=O)c1nn(-c2ccc(C)cc2)cc1C(=O)c1nn(-c2ccccc2)c(-c2ccccc2)c1C#N | > 100
N#Cc1c(-c2nnc(O)c3nn(-c4ccccc4)cc23)nn(-c2ccccc2)c1-c1ccccc1 | 61.8

System: OVCAR-8
Assay: Growth inhibition of human OVCAR8 cells after 48 hrs by sulforhodamine B assay
Assay type: functional
Conditions: OVCAR-8, 48 h
Procedure, shortened: as §2

SMILES | GI50 [µM]
CCOC(=O)c1nn(-c2ccccc2)cc1C(=O)c1nn(-c2ccccc2)c(-c2ccccc2)c1C#N | > 100
CCOC(=O)c1nn(-c2ccc(Cl)cc2)cc1C(=O)c1nn(-c2ccccc2)c(-c2ccccc2)c1C#N | 65.8
CCOC(=O)c1nn(-c2ccc(C)cc2)cc1C(=O)c1nn(-c2ccccc2)c(-c2ccccc2)c1C#N | 9.18
N#Cc1c(-c2nnc(O)c3nn(-c4ccccc4)cc23)nn(-c2ccccc2)c1-c1ccccc1 | 61.5

System: OVCAR-4
Assay: Growth inhibition of human OVCAR4 cells after 48 hrs by sulforhodamine B assay
Assay type: functional
Conditions: OVCAR-4, 48 h
Procedure, shortened: as §2

SMILES | GI50 [µM]
CCOC(=O)c1nn(-c2ccccc2)cc1C(=O)c1nn(-c2ccccc2)c(-c2ccccc2)c1C#N | > 100
CCOC(=O)c1nn(-c2ccc(Cl)cc2)cc1C(=O)c1nn(-c2ccccc2)c(-c2ccccc2)c1C#N | 45.8
CCOC(=O)c1nn(-c2ccc(C)cc2)cc1C(=O)c1nn(-c2ccccc2)c(-c2ccccc2)c1C#N | 5.46
N#Cc1c(-c2nnc(O)c3nn(-c4ccccc4)cc23)nn(-c2ccccc2)c1-c1ccccc1 | 26.4

System: SK-OV-3
Assay: Growth inhibition of human SKOV3 cells after 48 hrs by sulforhodamine B assay
Assay type: functional
Conditions: SK-OV-3, 48 h
Procedure, shortened: as §2

SMILES | GI50 [µM]
CCOC(=O)c1nn(-c2ccc(Cl)cc2)cc1C(=O)c1nn(-c2ccccc2)c(-c2ccccc2)c1C#N | 30.8
CCOC(=O)c1nn(-c2ccc(C)cc2)cc1C(=O)c1nn(-c2ccccc2)c(-c2ccccc2)c1C#N | > 100
N#Cc1c(-c2nnc(O)c3nn(-c4ccccc4)cc23)nn(-c2ccccc2)c1-c1ccccc1 | 36.8
